Experimental data as given in ChEMBL document CHEMBL5321214, “Targeting the multifaceted neurotoxicity of Alzheimer's disease by tailored functionalisation of the curcumin scaffold” (Eur J Med Chem, 2023).
Calls of active or inactive are those of the source. No cut-off for these calls is given here.

Legend:
[1] = system: Microglia; test: Antiinflammatory activity against Sprague-Dawley rat microglial cells assessed as inhibition of LPS-induced TNF-alpha production at 1 to 5 uM pretreated with compound for 1 hr followed by LPS stimulation for 24 hrs by ELISA; assay type: functional, cell-based; conditions: dose 1-5 µM, time 25.0 hrs
Outline: (§1)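 Primary cortical rat microglia in DMSO (≤0.1%) or vehicle for 1 h, then 100 ng/mL LPS for 24 h. TNF-α and IL-1β in culture medium by ELISA against standard curves (pg/mL), expressed as % of LPS-stimulated cultures. Mean ± SEM of 3 independent experiments; one-way ANOVA, Holm-Sidak test.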

[2] = system: Drosophila; test: Antioxidant activity in Spastin Drosophila (Tubulin/Gal4 RNAi DSpast) neurodegenerative model assessed as decrease in intracelluar ROS level in brain at 10 uM flies raised in compound-enriched food by DHE staining based fluorescence analysis; assay type: functional, organism-based
Outline: (§2)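 Spastin-RNAi (Tubulin-Gal4 cross, 28 °C) third-instar larvae raised on compound-enriched food, dissected in HL3, stained 30 min with 30 μM DHE, fixed in 4% PFA, DAPI counterstained. Confocal imaging (DHE 580–630 nm); two 2500 μm² ROIs per muscle or two 1900 μm² ROIs per brain, 10–15 larvae per group; DHE/DAPI ratio.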

[3] = system: Microglia; test: Antiinflammatory activity against Sprague-Dawley rat microglial cells assessed as downregulation of TNF-alpha mRNA expression at 5 uM pretreated with compound for 1 hr followed by LPS stimulation for 6 hrs by real-time PCR analysis; assay type: functional, cell-based; conditions: time 7.0 hrs
Outline: (§3)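 Primary cortical microglia (postnatal day 1 rat pups, shaken off mixed glial cultures, ~97% Iba1-positive). Compound (DMSO ≤0.1%) for 1 h, then 100 ng/mL ultra-pure E. coli LPS for 6 h. QIAzol RNA extraction, SuperScript IV reverse transcription, real-time PCR. Mean ± SEM, n = 3 in triplicate; one-way ANOVA, Holm-Sidak test.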

[4] = system: Drosophila; test: Antioxidant activity in Spastin Drosophila (Tubulin/Gal4 RNAi DSpast) neurodegenerative model assessed as decrease in intracelluar ROS level in A2 muscle at 10 uM flies raised in compound-enriched food by DHE staining based fluorescence analysis; assay type: functional, organism-based; outline: as §2
[5] = system: Drosophila; test: Downregulation of Nrf2 transcript expression in Spastin Drosophila (Tubulin/Gal4 RNAi DSpast) neurodegenerative model at 10 uM flies raised in compound-enriched food by real-time PCR analysis; assay type: functional
Outline: (§4)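 Total RNA from 5 third-instar Spastin-RNAi larvae raised on standard or compound-enriched food; Tubulin-Gal4/+ as control line. One-step SYBR RT-qPCR normalised to Rp49 by the 2^−ΔΔCt method. n = 3 experiments; one-way ANOVA, Tukey's test.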

[6] = system: Microglia; test: Cytotoxicity against Sprague-Dawley rat microglial cells assessed as decrease in cell viability at 10 uM incubated for 24 hrs by MTT assay; assay type: toxicity, cell-based
Outline: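 Primary rat microglia, 6×10^4 cells/well, switched to serum-free medium 1 h before 24 h exposure (1–20 μM, DMSO ≤0.1%). MTT 0.18 mg/mL for 4 h at 37 °C, formazan dissolved in DMSO, absorbance 570 nm (reference 630 nm). Vehicle-treated cells = 100% viability.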

[7] = biological target: Amyloid-beta precursor protein (Homo sapiens) (UniProt P05067); test: Anti-oligomeric activity against Abeta42 (unknown origin) assessed as depletion of the formation of toxic HMW Abeta42 oligomers at 5 uM measured at day 7 from sample solubilization by capillary electrophoresis assay; conditions: time 7.0 day
Sequence of Amyloid-beta precursor protein (Homo sapiens) (P05067 whole entry): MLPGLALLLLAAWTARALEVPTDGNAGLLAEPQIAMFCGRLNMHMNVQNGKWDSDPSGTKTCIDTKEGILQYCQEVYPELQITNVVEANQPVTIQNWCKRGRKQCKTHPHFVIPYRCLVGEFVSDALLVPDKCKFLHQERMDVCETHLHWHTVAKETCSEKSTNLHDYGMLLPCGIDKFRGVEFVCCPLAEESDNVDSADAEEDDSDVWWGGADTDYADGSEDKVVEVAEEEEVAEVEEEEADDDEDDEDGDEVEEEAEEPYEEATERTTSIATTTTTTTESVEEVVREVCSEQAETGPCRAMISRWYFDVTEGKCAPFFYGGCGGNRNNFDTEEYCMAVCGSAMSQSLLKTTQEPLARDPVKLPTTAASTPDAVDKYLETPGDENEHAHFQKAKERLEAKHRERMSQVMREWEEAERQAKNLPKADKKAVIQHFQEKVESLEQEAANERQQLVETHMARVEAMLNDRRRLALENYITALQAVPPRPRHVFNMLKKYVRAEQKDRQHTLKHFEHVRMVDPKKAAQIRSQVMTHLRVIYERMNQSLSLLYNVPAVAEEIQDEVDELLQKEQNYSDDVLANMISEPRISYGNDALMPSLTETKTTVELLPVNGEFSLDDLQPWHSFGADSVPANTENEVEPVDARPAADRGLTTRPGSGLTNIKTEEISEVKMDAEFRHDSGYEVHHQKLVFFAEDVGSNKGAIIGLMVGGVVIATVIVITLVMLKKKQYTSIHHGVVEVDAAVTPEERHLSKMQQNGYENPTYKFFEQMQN
Outline: (§5)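 Aβ42 stock diluted to 221 μM in 20 mM sodium phosphate pH 7.4 containing compound (ethanol stocks 1.53 mM). Capillary electrophoresis: BGE 80 mM sodium phosphate pH 7.4, 30 mbar × 3 s hydrodynamic injection, +12 kV, 25 °C, 200 nm detection. Oligomers assigned by effective mobility; HMW oligomer peak quantified semiquantitatively as normalised area %.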

[8] = system: Microglia; test: Antiinflammatory activity against Sprague-Dawley rat microglial cells assessed as inhibition of LPS-induced IL-1 beta production at 1 to 5 uM pretreated with compound for 1 hr followed by LPS stimulation for 24 hrs by ELISA; assay type: functional, cell-based; conditions: dose 1-5 µM, time 25.0 hrs; outline: as §1
[9] = system: SH-SY5Y; test: Cytotoxicity against human SH-SY5Y cells assessed as decrease in cell viability at >5 uM incubated for 24 hrs by MTT assay; assay type: toxicity, cell-based
Outline: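 SH-SY5Y, 2×10^4 cells/well, grown 24 h then exposed 24 h (1.25–40 μM) at 37 °C, 5% CO2. MTT 0.5 mg/mL in HBSS for 2 h, washed, formazan dissolved in isopropanol, read at 570 nm (reference 690 nm).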

[10] = system: Drosophila; test: Effect on CAT transcript expression in Spastin Drosophila (Tubulin/Gal4 RNAi DSpast) neurodegenerative model at 10 uM flies raised in compound-enriched food by real-time PCR analysis; assay type: functional; outline: as §4
[11] = Toxicity against Drosophila W1118 assessed as proportion of eclosed-flies at 20 uM measured after 72 hrs
[12] = Toxicity against Drosophila W1118 assessed as proportion of eclosed-flies at 50 uM measured after 72 hrs
[13] = system: SH-SY5Y; test: Antioxidant activity in human SH-SY5Y cells assessed as increase in intracellular GSH level at 2.5 uM incubated for 24 hrs by […] fluorescence analysis; assay type: functional
Outline: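 SH-SY5Y (2×10^4 cells/well) grown 24 h, then exposed to 2.5 μM for 24 h at 37 °C. Fluorescent probe added 30 min at 37 °C; read at ex 355/em 460 nm. GSH (μM) from a GSH standard curve. Mean ± SEM of three experiments; one-way ANOVA with Dunnett's test.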

[14] = biological target: Keap1/Nrf2 (Homo sapiens) (UniProt Q16236+Q14145); test: Activation of Keap1/Nrf2 in human SH-SY5Y cells assessed as Nrf2 nuclear translocation by measuring increase in nuclear to cytosolic Nrf2 ratio at 2.5 uM incubated for 3 hrs by western blot analysis; assay type: cell-based; conditions: filed as activator
Sequence of Keap1/Nrf2 (Homo sapiens) (Q14145 whole entry, looked up): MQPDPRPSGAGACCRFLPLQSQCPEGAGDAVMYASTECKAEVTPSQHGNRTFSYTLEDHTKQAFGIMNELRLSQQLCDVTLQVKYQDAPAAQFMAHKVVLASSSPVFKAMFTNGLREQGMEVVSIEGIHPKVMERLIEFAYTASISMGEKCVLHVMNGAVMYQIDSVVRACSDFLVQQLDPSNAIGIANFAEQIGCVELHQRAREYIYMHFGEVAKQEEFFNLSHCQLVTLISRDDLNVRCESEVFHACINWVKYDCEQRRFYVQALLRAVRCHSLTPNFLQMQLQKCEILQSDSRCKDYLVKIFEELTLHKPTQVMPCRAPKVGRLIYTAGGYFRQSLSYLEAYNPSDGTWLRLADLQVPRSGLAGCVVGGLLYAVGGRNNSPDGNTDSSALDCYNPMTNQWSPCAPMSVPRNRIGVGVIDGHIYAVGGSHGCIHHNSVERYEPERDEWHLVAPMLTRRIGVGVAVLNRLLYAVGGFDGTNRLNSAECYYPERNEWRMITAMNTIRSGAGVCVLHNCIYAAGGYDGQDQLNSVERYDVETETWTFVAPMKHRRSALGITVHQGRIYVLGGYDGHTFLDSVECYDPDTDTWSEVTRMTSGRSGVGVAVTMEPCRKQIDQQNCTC
Sequence of Keap1/Nrf2 (Homo sapiens) (Q16236 whole entry, looked up): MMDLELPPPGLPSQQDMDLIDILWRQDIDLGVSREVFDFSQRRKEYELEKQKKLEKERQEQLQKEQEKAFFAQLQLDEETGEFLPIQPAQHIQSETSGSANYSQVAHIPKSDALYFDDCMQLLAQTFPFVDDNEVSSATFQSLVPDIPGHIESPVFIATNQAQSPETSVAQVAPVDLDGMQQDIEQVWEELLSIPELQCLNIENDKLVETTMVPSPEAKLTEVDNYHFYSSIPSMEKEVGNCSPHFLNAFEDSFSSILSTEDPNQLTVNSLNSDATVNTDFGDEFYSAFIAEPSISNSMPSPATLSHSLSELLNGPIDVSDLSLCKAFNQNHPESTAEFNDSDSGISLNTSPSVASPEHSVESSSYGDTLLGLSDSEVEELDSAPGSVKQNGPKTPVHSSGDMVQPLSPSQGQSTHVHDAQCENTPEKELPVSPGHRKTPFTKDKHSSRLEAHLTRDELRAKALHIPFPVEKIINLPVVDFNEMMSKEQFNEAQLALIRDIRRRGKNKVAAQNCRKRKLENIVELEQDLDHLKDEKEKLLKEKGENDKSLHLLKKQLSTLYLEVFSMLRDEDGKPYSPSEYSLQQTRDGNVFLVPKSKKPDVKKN
Outline: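 SH-SY5Y seeded 2×10^6 cells/dish, grown 24 h, then exposed 3 h at 37 °C, 5% CO2. Nuclear and cytosolic fractions immunoblotted for Nrf2, membranes stripped and reprobed for β-actin and lamin B1 as loading references. Mean ± SEM of three independent experiments; one-way ANOVA with Dunnett's test.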

[15] = Effect on IL-1 beta release in Sprague-Dawley rat microglial cells at 5 uM by ELISA; assay type: toxicity, cell-based; conditions: microglia; outline: as §1
[16] = Toxicity against Drosophila W1118 assessed as proportion of eclosed-flies at 1 uM measured after 72 hrs
[17] = system: SH-SY5Y; test: Antioxidant activity in human SH-SY5Y cells assessed as reduction in intracellular ROS formation at 2.5 uM incubated for 24 hrs followed by incubation with t-BuOOH for 30 mins by H2DCF-DA staining based fluorescence analysis; assay type: functional; conditions: time 24.5 hrs
Outline: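 SH-SY5Y (2×10^4 cells/well) exposed to 2.5 μM for 24 h, loaded with H2DCF-DA 30 min at room temperature, probe removed, then challenged with 50 μM t-BuOOH 30 min at room temperature. Fluorescence ex 485/em 535 nm, expressed as % ROS increase. Three independent experiments; one-way ANOVA with Dunnett's test.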

[18] = system: Drosophila; test: Downregulation of SOD1 transcript expression in Spastin Drosophila (Tubulin/Gal4 RNAi DSpast) neurodegenerative model at 10 uM flies raised in compound-enriched food by real-time PCR analysis; assay type: functional; outline: as §4
[19] = Toxicity against Drosophila W1118 assessed as proportion of eclosed-flies at 10 uM measured after 72 hrs
[20] = Toxicity against Drosophila W1118 assessed as minimum toxic concentration by measuring eclosion rate measured for 72 hrs
[21] = system: Microglia; test: Antiinflammatory activity against Sprague-Dawley rat microglial cells assessed as downregulation of IL-1 beta mRNA expression at 5 uM pretreated with compound for 1 hr followed by LPS stimulation for 6 hrs by real-time PCR analysis; assay type: functional, cell-based; conditions: time 7.0 hrs; outline: as §3
[22] = system: Microglia; test: Antiinflammatory activity against Sprague-Dawley rat microglial cells assessed as downregulation of NLRP3 mRNA expression at 5 uM pretreated with compound for 1 hr followed by LPS stimulation for 6 hrs by real-time PCR analysis; assay type: functional, cell-based; conditions: time 7.0 hrs; outline: as §3
[23] = Toxicity against Drosophila W1118 assessed as proportion of eclosed-flies at 30 uM measured after 72 hrs
[24] = biological target: Amyloid-beta precursor protein (Homo sapiens) (UniProt P05067); test: Anti-oligomeric activity against Abeta42 (unknown origin) assessed as depletion of the formation of toxic HMW Abeta42 oligomers at 1 uM measured at day 7 to 10 from sample solubilization by capillary electrophoresis assay; conditions: time 7-10 day; outline: as §5
[25] = Effect on TNF-alpha release in Sprague-Dawley rat microglial cells at 5 uM by ELISA; assay type: toxicity, cell-based; conditions: microglia; outline: as §1

CCOC(=O)Cn1cc(C/C(C(=O)/C=C/c2ccc(OC)cc2)=C(O)\C=C\c2ccc(OC)cc2)nn1
Activity [1]: Active | Activity [2]: Active | Activity [3]: Active | Activity [4]: Active | inhibition [5]: Active | Activity [6]: Toxic | Activity [7]: Active | Activity [8]: Active | Activity [9]: Toxic | Activity [10]: inactive | Activity [11]: 83.806% | Activity [12]: 68.373% | Activity [13]: Active | Activity [14]: Active | Activity [15]: Non-Toxic | Activity [16]: 94.037% | inhibition at 2.5 µM [17]: 28% | inhibition [18]: Active | Activity [19]: 94.732% | MTC [20]: 10 µM | Activity [21]: Active | Activity [22]: Active | Activity [23]: 81.642% | Activity [24]: Active | Activity [25]: Non-Toxic
